In test [1] the target is T1, DNA polymerase catalytic subunit (Human cytomegalovirus (strain AD169) (HHV-5) (Human herpesvirus 5), UniProt P08546).
T1 sequence (P08546 whole entry): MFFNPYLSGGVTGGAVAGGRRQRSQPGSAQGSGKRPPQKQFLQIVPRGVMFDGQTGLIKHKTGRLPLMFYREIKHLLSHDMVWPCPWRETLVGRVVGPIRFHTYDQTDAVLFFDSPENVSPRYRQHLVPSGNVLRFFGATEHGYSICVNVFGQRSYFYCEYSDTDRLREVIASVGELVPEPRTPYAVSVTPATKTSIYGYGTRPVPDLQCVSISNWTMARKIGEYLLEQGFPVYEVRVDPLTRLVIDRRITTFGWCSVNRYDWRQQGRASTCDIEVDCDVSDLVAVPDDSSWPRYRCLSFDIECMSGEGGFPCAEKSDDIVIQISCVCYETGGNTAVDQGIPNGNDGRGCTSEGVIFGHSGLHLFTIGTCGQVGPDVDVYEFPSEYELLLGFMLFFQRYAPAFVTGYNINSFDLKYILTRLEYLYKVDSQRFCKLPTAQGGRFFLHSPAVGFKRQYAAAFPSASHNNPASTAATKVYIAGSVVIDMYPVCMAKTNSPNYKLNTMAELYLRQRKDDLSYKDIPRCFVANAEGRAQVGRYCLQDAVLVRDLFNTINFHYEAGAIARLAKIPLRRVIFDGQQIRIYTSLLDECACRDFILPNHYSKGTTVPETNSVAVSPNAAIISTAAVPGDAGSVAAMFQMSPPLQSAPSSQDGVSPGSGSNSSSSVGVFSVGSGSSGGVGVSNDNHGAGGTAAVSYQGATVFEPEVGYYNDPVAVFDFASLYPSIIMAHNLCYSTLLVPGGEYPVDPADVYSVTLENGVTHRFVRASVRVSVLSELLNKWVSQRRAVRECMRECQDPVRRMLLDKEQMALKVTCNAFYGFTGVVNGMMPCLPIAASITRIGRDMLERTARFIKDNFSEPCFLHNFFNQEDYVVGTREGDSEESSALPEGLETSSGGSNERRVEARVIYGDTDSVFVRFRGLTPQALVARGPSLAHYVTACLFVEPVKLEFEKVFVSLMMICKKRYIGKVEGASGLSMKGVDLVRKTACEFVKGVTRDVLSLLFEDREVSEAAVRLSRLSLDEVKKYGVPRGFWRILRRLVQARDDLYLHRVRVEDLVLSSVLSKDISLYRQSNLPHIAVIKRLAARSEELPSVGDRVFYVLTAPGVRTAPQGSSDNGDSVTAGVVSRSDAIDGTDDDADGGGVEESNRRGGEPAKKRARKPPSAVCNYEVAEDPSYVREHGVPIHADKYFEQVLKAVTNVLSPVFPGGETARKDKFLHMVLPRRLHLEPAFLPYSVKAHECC
As to the kind of experiment: Inhibition of human cytomegalovirus DNA polymerase (95 uL) activity in a solution containing […] HEPES (pH 7.5), incubation for 12 minutes at 26 degrees C. The arrangement: species or system Human betaherpesvirus 5.

For test [2], the target named is T2, DNA polymerase catalytic subunit (Herpes simplex virus (type 1 / strain 17), UniProt P04293).
T2 sequence (P04293 whole entry): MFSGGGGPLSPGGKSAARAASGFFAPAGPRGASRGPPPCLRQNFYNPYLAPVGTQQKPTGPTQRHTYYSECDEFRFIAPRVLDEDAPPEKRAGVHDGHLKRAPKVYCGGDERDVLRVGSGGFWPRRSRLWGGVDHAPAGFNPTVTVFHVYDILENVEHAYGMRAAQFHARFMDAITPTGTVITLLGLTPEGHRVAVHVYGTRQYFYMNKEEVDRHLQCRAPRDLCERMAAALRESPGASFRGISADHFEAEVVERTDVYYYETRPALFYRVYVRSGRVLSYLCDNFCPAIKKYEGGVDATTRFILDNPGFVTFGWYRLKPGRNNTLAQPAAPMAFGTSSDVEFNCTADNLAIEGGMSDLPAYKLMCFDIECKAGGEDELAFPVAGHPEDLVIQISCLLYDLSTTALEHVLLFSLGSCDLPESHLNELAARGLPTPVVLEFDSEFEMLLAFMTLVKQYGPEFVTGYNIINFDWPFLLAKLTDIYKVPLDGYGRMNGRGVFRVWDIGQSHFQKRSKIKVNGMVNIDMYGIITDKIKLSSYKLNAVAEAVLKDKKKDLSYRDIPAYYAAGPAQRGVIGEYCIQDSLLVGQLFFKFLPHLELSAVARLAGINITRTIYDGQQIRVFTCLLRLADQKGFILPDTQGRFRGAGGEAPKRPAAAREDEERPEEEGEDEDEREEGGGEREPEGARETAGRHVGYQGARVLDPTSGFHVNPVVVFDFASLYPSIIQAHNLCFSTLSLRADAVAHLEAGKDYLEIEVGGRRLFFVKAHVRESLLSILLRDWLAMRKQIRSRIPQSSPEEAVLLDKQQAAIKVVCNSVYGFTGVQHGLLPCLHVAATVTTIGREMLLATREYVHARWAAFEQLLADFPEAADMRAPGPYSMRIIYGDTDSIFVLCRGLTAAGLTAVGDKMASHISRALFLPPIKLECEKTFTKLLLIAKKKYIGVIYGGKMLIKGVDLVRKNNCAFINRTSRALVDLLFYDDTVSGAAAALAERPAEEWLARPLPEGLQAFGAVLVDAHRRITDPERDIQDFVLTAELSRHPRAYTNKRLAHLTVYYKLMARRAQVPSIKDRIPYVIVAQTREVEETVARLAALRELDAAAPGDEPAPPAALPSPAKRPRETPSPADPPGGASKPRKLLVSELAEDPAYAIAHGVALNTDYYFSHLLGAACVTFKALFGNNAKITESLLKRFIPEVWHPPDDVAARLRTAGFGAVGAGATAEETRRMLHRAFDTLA
As to the kind of experiment: Inhibition of herpes simplex virus type 1 DNA polymerase (95 uL) activity in a solution containing […] HEPES (pH 7.5), incubation for 12 minutes at 26 degrees C. Also on record: species or system Human alphaherpesvirus 1.

In test [3] the test system is Vero. Nature of the test: Antiviral activity against herpes simplex virus type 1 KOS (PAAr5) plaque forming unit grown on African green monkey kidney Vero cells upon incubation for 1 hour at 37 degrees C with compound dissolved in DMSO. The settings on record: Chlorocebus sabaeus.
The subject of test [4] is Vero. As to the kind of experiment: Antiviral activity against herpes simplex virus type 1 KOS (PFAr2) plaque forming unit grown on Human foreskin fibroblast cells upon incubation for 1 hour at 37 degrees C with compound dissolved in DMSO. The format is functional, cell-based. The settings on record: Chlorocebus sabaeus. The gist of the method: (§1)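 Plaque reduction: about 50 PFU added per well of a 24-well dish of the appropriate cells, 1 h at 37 °C, then the inoculum was replaced by drug-containing DMEM with 10% FBS and 0.8% carboxymethyl cellulose. DMSO stocks were 200-fold. Plates were held at 37 °C until plaques formed. Plaques were counted microscopically or after crystal violet stain. Percent inhibition was taken against the uninhibited control, with IC50 by linear regression.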

The test system of test [5] is Vero. Nature of the test: Antiviral activity against herpes simplex virus type 1 Patton (WT) plaque forming unit grown on Human foreskin fibroblast cells upon incubation for 1 hour at 37 degrees C with compound dissolved in DMSO. The format is functional, cell-based. The settings on record: Chlorocebus sabaeus. An outline of the steps:
as §1

The test system of test [6] is HFF. Nature of the test: Antiviral activity against human cytomegalovirus Ad169 (V823A) plaque forming unit grown on Human foreskin fibroblast cells upon incubation for 1 hour at 37 degrees C with compound dissolved in DMSO. The format is functional, cell-based, Human betaherpesvirus 5. An outline of the steps:
as §1

Usually IC50 stands for the concentration that gives 50% inhibition. With `Cn1cc(C(=O)NCc2ccc(Cl)cc2)c(=O)c2cc(CN3CCOCC3)ccc21`, the IC50 in test [1] stood at 700 nM; in test [2] it was 600 nM.
Turning to `O=C(NCc1ccc(Cl)cc1)c1cnc2ccc(CCCO)cc2c1O`, the IC50 worked out at 400 nM in test [1] and 300 nM in test [2].
For `Cn1cc(C(=O)NCc2ccc(Cl)cc2)c(=O)c2cc(CN3CCOCC3)sc21`, the IC50 in test [3] was determined as 800 nM; in test [4], 2500 nM; in test [5], 5400 nM; in test [6], 6200 nM.

Values taken from ChEMBL document CHEMBL1141075, “4-Oxo-4,7-dihydrothieno[2,3-b]pyridines as non-nucleoside inhibitors of human cytomegalovirus and related herpesvirus polymerases” (J Med Chem, 2005).
